The source made the active and inactive calls. The calls are words filed in the database; no cut-off is given here.

The target of experiment [1] is T1, Muscarinic acetylcholine receptor M5 (Homo sapiens) (UniProt P08912).
T1 sequence (whole entry): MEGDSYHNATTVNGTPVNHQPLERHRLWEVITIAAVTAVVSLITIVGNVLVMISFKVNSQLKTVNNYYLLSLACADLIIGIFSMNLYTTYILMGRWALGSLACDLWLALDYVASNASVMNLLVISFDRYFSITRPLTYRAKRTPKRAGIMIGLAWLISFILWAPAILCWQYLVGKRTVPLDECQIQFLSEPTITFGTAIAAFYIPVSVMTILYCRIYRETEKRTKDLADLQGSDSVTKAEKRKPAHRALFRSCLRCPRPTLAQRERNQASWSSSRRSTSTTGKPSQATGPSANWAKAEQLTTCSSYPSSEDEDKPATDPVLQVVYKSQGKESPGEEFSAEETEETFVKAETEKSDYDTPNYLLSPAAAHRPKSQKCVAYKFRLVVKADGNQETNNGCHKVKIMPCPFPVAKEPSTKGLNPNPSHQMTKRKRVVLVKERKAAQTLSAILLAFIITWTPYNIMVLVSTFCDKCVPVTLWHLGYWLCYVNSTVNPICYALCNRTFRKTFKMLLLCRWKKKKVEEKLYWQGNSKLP
The experiment in a line: Antagonist activity at human muscarinic M5 receptor expressed in CHO cells assessed as inhibition of basal Eu-GTP binding. The class given is cell-based.

The target in experiment [2] is T2, Muscarinic acetylcholine receptor M2 (Homo sapiens, UniProt P08172).
T2 sequence (P08172 whole entry): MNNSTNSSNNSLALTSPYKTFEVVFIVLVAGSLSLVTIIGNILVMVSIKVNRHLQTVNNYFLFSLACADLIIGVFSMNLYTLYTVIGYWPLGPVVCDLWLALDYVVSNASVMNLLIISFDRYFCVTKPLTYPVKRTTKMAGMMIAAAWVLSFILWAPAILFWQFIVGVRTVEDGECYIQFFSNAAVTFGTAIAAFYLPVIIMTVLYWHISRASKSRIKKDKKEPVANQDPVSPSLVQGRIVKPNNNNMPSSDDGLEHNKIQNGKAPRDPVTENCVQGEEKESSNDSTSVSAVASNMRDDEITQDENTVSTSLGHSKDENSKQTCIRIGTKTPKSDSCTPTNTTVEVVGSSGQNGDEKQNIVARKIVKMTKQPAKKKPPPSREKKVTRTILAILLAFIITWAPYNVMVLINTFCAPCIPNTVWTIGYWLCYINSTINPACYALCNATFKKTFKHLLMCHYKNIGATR
The experiment in a line: Displacement of [3H]N-methylscopolamine from human muscarinic M2 receptor expressed in CHO-K1 cells. The experiment is classed as cell-based. In outline: (§1)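 Binding was measured in CHO-K1 stable transfectants expressing the human receptor subtype. Labelled ligand was [³H]-N-methylscopolamine chloride. Values are the mean of three experiments performed in triplicate.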
For orientation: Displacement assays read how much labelled ligand stays bound in the presence of the test substance.

Experiment [3] concerns the target T3, Muscarinic acetylcholine receptor M4 (Homo sapiens) (UniProt P08173).
T3 sequence (whole entry): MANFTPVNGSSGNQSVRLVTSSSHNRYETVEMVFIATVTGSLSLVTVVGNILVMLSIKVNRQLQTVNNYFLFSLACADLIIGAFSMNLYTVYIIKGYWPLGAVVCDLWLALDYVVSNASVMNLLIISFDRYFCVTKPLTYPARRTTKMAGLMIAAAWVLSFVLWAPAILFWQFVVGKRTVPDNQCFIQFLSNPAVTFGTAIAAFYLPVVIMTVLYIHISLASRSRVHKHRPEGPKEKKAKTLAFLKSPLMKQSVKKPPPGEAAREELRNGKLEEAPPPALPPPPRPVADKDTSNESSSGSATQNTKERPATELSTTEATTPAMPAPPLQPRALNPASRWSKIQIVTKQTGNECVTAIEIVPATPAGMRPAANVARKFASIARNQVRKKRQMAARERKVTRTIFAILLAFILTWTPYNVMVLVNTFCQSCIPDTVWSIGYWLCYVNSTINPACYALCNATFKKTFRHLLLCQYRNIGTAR
The experiment in a line: Antagonist activity at human muscarinic M4 receptor expressed in CHO cells assessed as inhibition of forskolin-stimulated cAMP accumulation in absence of carbachol at 01 nM to 1 uM. The experiment is classed as functional, cell-based. For orientation: cAMP levels reflect the balance of adenylyl cyclase and phosphodiesterase activity.

Experiment [4] has as its target T3, Muscarinic acetylcholine receptor M4 (Homo sapiens). The experiment in a line: Antagonist activity at human muscarinic M4 receptor expressed in CHO cells assessed as inhibition of carbachol-induced Eu-GTP binding. The experiment is classed as cell-based. In outline: (§2)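 Membranes from CHO-K1 cells stably expressing the human receptor subtype. Agonist was carbachol, and the read-out was carbachol-stimulated binding of the non-hydrolysable analogue Eu-GTP to Gα subunits. pKb was estimated functionally by concentration-ratio analysis. Values are the mean of three experiments run in triplicate.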

In experiment [5] the target is T4, Muscarinic acetylcholine receptor M4 (Homo sapiens, UniProt P08173).
T4 sequence (P08173 whole entry): T3 sequence (whole entry)
The experiment in a line: Displacement of [3H]N-methylscopolamine from human muscarinic M4 receptor expressed in CHO-K1 cells. The experiment is classed as cell-based. The essentials:
as §1

The target in experiment [6] is T5, Muscarinic acetylcholine receptor M2 (Homo sapiens) (UniProt P08172).
T5 sequence (whole entry): T2 sequence (P08172 whole entry)
The experiment in a line: Antagonist activity at human muscarinic M2 receptor expressed in CHO cells assessed as inhibition of carbachol-induced Eu-GTP binding. The experiment is classed as cell-based. The essentials:
as §2

Experiment [7] has as its target T6, Muscarinic acetylcholine receptor M3 (Homo sapiens, UniProt P20309). The experiment in a line: Antagonist activity at human muscarinic M3 receptor expressed in CHO cells assessed as inhibition of carbachol-induced Eu-GTP binding. The class given is cell-based. In outline:
as §2
Target sequence in this assay (P20309 whole entry, looked up): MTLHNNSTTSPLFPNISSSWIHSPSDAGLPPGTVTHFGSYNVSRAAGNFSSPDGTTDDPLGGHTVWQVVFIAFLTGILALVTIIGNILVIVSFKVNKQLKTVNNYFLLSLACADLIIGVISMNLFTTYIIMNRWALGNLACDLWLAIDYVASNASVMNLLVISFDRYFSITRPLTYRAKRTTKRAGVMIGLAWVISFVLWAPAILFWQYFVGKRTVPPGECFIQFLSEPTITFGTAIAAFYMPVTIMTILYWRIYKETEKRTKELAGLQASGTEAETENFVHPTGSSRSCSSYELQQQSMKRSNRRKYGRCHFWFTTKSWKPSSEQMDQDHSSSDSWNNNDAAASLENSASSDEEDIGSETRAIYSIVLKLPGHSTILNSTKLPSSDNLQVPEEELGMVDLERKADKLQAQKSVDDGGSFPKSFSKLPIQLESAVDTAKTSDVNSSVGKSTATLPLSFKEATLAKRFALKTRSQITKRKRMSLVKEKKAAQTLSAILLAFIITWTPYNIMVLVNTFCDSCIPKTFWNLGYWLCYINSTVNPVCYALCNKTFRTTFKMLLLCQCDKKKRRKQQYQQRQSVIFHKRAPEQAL

The target in experiment [8] is T6, Muscarinic acetylcholine receptor M3. The experiment in a line: Antagonist activity at human muscarinic M3 receptor expressed in CHO cells assessed as inhibition of basal Eu-GTP binding. The experiment is classed as cell-based.
Target sequence in this assay (P20309 whole entry, looked up): as above
Experiment [9] has the same target. The experiment in a line: Displacement of [3H]N-methylscopolamine from human muscarinic M3 receptor expressed in CHO-K1 cells. The class given is cell-based.
Target sequence in this assay (P20309 whole entry): as the sequence (P20309 whole entry, looked up) above
Experiment [10] concerns the target T5, Muscarinic acetylcholine receptor M2 (Homo sapiens). The experiment in a line: Antagonist activity at human muscarinic M2 receptor expressed in CHO cells assessed as inhibition of basal Eu-GTP binding. The class given is cell-based.
Experiment [11] has as its target T7, Muscarinic acetylcholine receptor M1 (Homo sapiens) (UniProt P11229).
T7 sequence (whole entry): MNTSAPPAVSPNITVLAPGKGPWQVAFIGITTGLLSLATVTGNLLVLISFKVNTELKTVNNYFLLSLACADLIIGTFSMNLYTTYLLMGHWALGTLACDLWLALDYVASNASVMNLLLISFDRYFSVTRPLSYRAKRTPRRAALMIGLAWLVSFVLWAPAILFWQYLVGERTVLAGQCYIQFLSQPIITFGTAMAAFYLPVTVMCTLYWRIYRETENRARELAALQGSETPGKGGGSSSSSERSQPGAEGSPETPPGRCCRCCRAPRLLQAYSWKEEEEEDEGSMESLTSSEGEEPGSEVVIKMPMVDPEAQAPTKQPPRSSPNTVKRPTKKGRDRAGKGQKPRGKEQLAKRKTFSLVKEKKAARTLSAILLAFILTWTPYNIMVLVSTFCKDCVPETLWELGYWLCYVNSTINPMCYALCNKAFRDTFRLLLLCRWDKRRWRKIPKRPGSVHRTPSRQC
The experiment in a line: Antagonist activity at human muscarinic M1 receptor expressed in CHO cells assessed as inhibition of basal Eu-GTP binding. The experiment is classed as cell-based.

Experiment [12] deals with T8, Muscarinic acetylcholine receptor M5 (Homo sapiens, UniProt P08912).
T8 sequence (P08912 whole entry): T1 sequence (whole entry)
The experiment in a line: Displacement of [3H]N-methylscopolamine from human muscarinic M5 receptor expressed in CHO-K1 cells. The class given is cell-based. In outline:
as §1

Experiment [13] concerns the target T3, Muscarinic acetylcholine receptor M4 (Homo sapiens). The experiment in a line: Antagonist activity at human muscarinic M4 receptor expressed in CHO cells assessed as inhibition of basal Eu-GTP binding. The class given is cell-based.
The target of experiment [14] is T7, Muscarinic acetylcholine receptor M1 (Homo sapiens). The experiment in a line: Antagonist activity at human muscarinic M1 receptor expressed in CHO cells assessed as inhibition of carbachol-induced Eu-GTP binding. The experiment is classed as cell-based. The essentials:
as §2

The target in experiment [15] is T4, Muscarinic acetylcholine receptor M4. The experiment in a line: Antagonist activity at human muscarinic M4 receptor expressed in CHO cells assessed as blockade of carbachol-induced inhibition of forskolin-stimulated cAMP accumulation. The experiment is classed as functional, cell-based.
Experiment [16] addresses T9, Muscarinic acetylcholine receptor M1 (Homo sapiens, UniProt P11229).
T9 sequence (P11229 whole entry): T7 sequence (whole entry)
The experiment in a line: Displacement of [3H]N-methylscopolamine from human muscarinic M1 receptor expressed in CHO-K1 cells. The class given is cell-based.

Experiment [17] concerns the target T1, Muscarinic acetylcholine receptor M5 (Homo sapiens). The experiment in a line: Antagonist activity at human muscarinic M5 receptor expressed in CHO cells assessed as inhibition of carbachol-induced Eu-GTP binding. The experiment is classed as cell-based. In outline:
as §2

By Ki is commonly meant the dissociation constant of the complex between target and ligand, obtained from inhibition or displacement. The low end stands for higher affinity, the high end for lower affinity. What is called pKb is −log10 of the Kb, conventionally taken in molar units. For orientation: EC50 means the midpoint of the concentration-response curve. In general, IC50 refers to the concentration at which inhibition is half-maximal. In the case of `CCOC(=O)c1c(C)[nH]c2ccc3c(c12)CN1CCc2cc(OC)ccc2C1O3` (stereo not drawn), the outcome in experiment [1], in experiment [3], in [8], in experiment [10], in experiment [11] and in [13] was inactive. The Ki in experiment [2] is 1100 nM; in experiment [5] it was 6.46 nM; in [9], 724 nM; in experiment [12], 1820 nM; in experiment [16], 2290 nM. Besides, the negative-log Kb (pKb) came out at 7.9 in [4]; 5.55 in experiment [6]; 5.63 in [7]; 5.74 in experiment [14]; 5.84 in [17]. Moreover, the EC50 in experiment [15] is 54 nM. The IC50 in experiment [15] is over 1000 nM.

For the origin of these results see ChEMBL document CHEMBL1144815, “Diphenidol-related diamines as novel muscarinic M4 receptor antagonists” (Bioorg Med Chem Lett, 2008).
